An excerpt weighted towards active compounds, which were near 2.6% of everything screened.
TNAP inh noacc: human TNAP enzyme inhibitors, primary screen, biochemical, luminescent, no phosphate acceptor, uHTS; Alkaline phosphatase, tissue-nonspecific isozyme (Homo sapiens), P05186; inhibition, % at 20 µM; purified TNAP, CDP-star luminescence, 30 min; 200,000 compounds, 0.26% hits;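 active = tissue-nonspecific alkaline phosphatase inhibition above about 50% at 20 µM in the single-dose screen, limit read from the data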
Target sequence (P05186 whole entry, looked up): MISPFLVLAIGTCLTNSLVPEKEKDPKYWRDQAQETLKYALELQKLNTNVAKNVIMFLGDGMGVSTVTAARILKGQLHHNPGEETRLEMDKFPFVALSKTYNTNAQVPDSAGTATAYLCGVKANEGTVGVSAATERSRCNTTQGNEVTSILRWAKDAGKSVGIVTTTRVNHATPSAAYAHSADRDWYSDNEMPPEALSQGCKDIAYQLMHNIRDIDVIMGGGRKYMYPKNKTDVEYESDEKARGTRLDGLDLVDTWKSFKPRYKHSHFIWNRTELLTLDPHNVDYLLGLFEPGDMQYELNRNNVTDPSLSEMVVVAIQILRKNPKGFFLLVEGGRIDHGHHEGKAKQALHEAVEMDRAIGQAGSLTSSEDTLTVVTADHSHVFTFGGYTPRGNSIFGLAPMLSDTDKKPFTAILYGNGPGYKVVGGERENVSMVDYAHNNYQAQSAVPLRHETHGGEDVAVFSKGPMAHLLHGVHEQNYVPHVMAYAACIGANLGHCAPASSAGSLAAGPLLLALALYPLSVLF
TNAP inh hi DEA: human TNAP enzyme inhibitors, primary screen, biochemical, luminescent, high phosphate acceptor level, uHTS; Alkaline phosphatase, tissue-nonspecific isozyme (Homo sapiens), P05186; purified TNAP, CDP-star luminescence, 1 M DEA; inhibition, % at 20 µM; 200,000 compounds, 0.03% hits;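 active = over 50% inhibition of tissue-nonspecific alkaline phosphatase at 20 µM in the single-dose screen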
WT yeast gro inh: growth inhibition of WT strain, primary screen, mitochondrial fusion inhibitor project, WT and mutant strains, chemical genetic. 190,000 compounds, 2.1% hits. inhibition, % at 10 µM. AID 1362, 2008. mitochondrial fusion phenotypic screen; in the data active = inhibition above about 58%; tested in S. cerevisiae
Arbovirus anti: antivirals against arbovirus infection, primary screen, cell-based, full library, 10K replicate subset | AID 1251, 2008 | inhibition, % at 10 µM | 200,000 compounds, 0.37% hits | arbovirus infection cell-based antiviral screen; in the data active = inhibition above about 30%
TNAP act hiacc: TNAP activators at high phosphate acceptor level, primary screen, biochemical, luminescence, uHTS | purified TNAP, CDP-star luminescence, 1 M DEA, 30 min; hits give high values; 0 = EDTA background, 1 = DMSO-only activity | activation factor at 20 µM | 200,000 tested, under 10 active | AID 1136, 2008;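 active = activation factor at least 2 at 20 µM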
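Dosing: 20 µM single point. System: human TNAP. Amount: TNAP 1/800 final. Incubation: 30 min, room temperature. Read-out: TNAP activation factor scaled between EDTA and DMSO control wells. Signal: luminescence from CDP-star hydrolysis. Medium: 1 M DEA, pH 9.8, Mg2+, Zn2+. Control set: EDTA negative control, DMSO positive control.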
Each line names hits and unclear results; the compound was inactive in the other large screens.

Clc1ccc(CN(Cc2ccc(Cl)cc2)c2nn[nH]n2)cc1	Arbovirus anti 38
COc1ccc(CCN2CC(C(=O)NC3CCCCC3)CC2=O)cc1OC (stereo not given)	none
CC(=O)NCC1=C(NC(C)=O)C2CC1C(C)(C)C2C (stereo not given)	Arbovirus anti 31
CC(=O)/C(=C/N(C)C)C(=O)Nc1ccc(Cl)cc1Cl	none
Cc1ccc2nc(N/N=C/c3ccccc3F)nc(-c3ccccc3)c2c1	WT yeast gro inh 64
CCC[C@@H]1C[C@@]1(CCC)[C@@H](NP(=O)(c1ccccc1)c1ccccc1)c1ccc(C(=O)OC)cc1	WT yeast gro inh 68
N#C/C(=C\c1cn[nH]c1-c1ccc(Cl)cc1)C(=O)NC1CC1	none
CC1=NOC(=O)/C1=C\c1ccc(-c2cc(Cl)ccc2Cl)o1	none
COc1ccc(C2CC(C(F)(F)F)n3nc(C(=O)NCCCn4ccnc4)cc3N2)cc1OC (stereo not given)	none
Nn1c(SCC(=O)NC2CCCc3ccccc32)nnc1-c1cccs1 (stereo not given)	none (no result: WT yeast gro inh)
NNC(=O)c1cccc(COc2cccc(Br)c2)c1	WT yeast gro inh 73
Cn1c(-c2ccc(C(C)(C)C)cc2)n[nH]c1=S	none
Cc1ccc(/C=N/n2cc(-c3ccccc3)[nH]c2=S)s1	WT yeast gro inh 68
CCCCOc1ccc(Cc2n[nH]c(=S)n2N)cc1	none
CCc1ccc(OC)c(-c2csc(N)n2)c1	WT yeast gro inh 58
O=C(NCCc1ccc(Cl)cc1)/C(=C/c1cccnc1)NC(=O)c1ccccc1	none
COc1nc(OCC#N)nc(N2CCCCC2)n1	none
CC(C)CC1=NN(C(=O)c2ccncc2)C(O)(C(F)(F)F)C1 (stereo not given)	none
O=C(Nc1ccccc1Cl)c1ccccc1Oc1ccc(C(F)(F)F)cc1[N+](=O)[O-]	WT yeast gro inh 83
C/C(=N\N1CCN(C2c3ccccc3-c3ccccc32)CC1)c1ccncc1	none
Cc1cc(/C=N/n2cnnc2)c(C)n1-c1ccc(OCc2ccccc2F)cc1	none
S=C(Nc1ccccc1Cl)N(Cc1ccccc1)Cc1ccccn1	WT yeast gro inh 64
COc1ccc(NC(=S)Nc2ccccc2)c(OC)c1	none
COc1ccccc1CNC(=O)/C=C/c1ccc(Br)o1	none
c1ccc2c(c1)[nH]c1c(N3CCCC3)ncnc12	WT yeast gro inh 69
Cc1cccc(C(=O)NC(=S)NNC(=O)COc2ccc(Cl)cc2)c1	WT yeast gro inh 64
CN(C)c1ccc(C(CNC(=O)c2ccccc2F)c2c[nH]c3ccccc23)cc1 (stereo not given)	none
CC(C)S(=O)(=O)C1=NSC2=NC(=O)/C(=C\c3ccc(-c4ccccc4)o3)C(=N)N21	Arbovirus anti 33
Cc1cc(OCc2cccc(Cl)c2)c(C)cc1CN1CCOCC1	WT yeast gro inh 70
CC(NC(=O)CSc1nc(=O)cc(N)n1CCc1ccccc1)c1ccccc1 (stereo not given)	WT yeast gro inh 59.3
Cc1ccn2c(NC3CCCC3)c(-c3ccccn3)nc2c1	WT yeast gro inh 76
Nc1c(Cl)ncnc1N/N=C/c1ccc2ccccc2n1	TNAP inh hi DEA 54.2
O=C(Nc1cccc(NC(=O)c2ccc(-c3ccc(Br)cc3)o2)c1)c1ccccc1	none
COc1cccc(CNC(=O)CCC2CCCN(C(=O)c3cc(C4CC4)[nH]n3)C2)c1 (stereo not given)	none
CN(C)CCNC=C(C(=O)Nc1ccc(Cl)cc1Cl)C(=O)Nc1ccc(Cl)cc1Cl	WT yeast gro inh 98
O=C(C1CC12CCCC2)N1CCC(CO)(Cc2ccccc2Cl)CC1 (stereo not given)	none
C=CCc1cccc(CNc2nc3ccccc3n2CC)c1O	none
Cn1cccc1C(=O)NC(=O)COC(=O)CNC(=O)CNC(=O)c1ccc(Cl)cc1Cl	none
CCOc1ccc(C2C=C(c3ccc(C)cc3)Nc3nnnn32)cc1 (stereo not given)	none
COc1ccc(/C=N/Nc2nc(Nc3ccccc3)nc(N3CCCC3)n2)cc1	none
O=C1c2cccc(OCC(=O)N3CCCc4ccccc43)c2CCN1Cc1ccc(F)cc1	WT yeast gro inh 65
C/C(=N\Nc1ccc(F)cc1F)c1cccs1	none
COc1cc2c(cc1NC(=O)CN1C(=O)NC3(CCc4ccccc43)C1=O)oc1ccccc12 (stereo not given)	WT yeast gro inh 66
COc1cc(CNn2cn[nH]c2=S)cc(Cl)c1OCc1ccc(F)cc1	WT yeast gro inh 66
CCc1ccc(Nc2cnn(-c3nc4ccccc4s3)c(=O)c2Cl)cc1	WT yeast gro inh 63
Cc1ccc(Nc2ccc(-n3ccnc3)nn2)cc1C	WT yeast gro inh 69
Cc1cccnc1NC(=S)NCCc1ccccc1	WT yeast gro inh 61
COc1cccc2cc(C(=O)N3CCc4ccccc43)c(=O)oc12	WT yeast gro inh 83
O=C(C1=C[C@@H](c2csc3ccccc23)C[C@@H](OCc2ccc(CO)cc2)O1)N1CCN(Cc2ccc3c(c2)OCO3)CC1	none
COc1ccccc1-c1nc(SCc2ccccn2)n[nH]1	TNAP inh noacc 84
COc1cccc(N/C(N)=N/c2nc(C(F)(F)F)cc(=O)[nH]2)c1	none
O=C1c2ccccc2C(Nc2ccc(Cl)cn2)N1Cc1ccccc1 (stereo not given)	WT yeast gro inh 71.0
O=C(O)C(O)C(O)c1nc2ccccc2[nH]1 (stereo not given)	none
O=S(=O)(Nc1ccc(-c2csc(-c3ccccc3)n2)cc1)c1ccccc1	WT yeast gro inh 91
O=C(Nc1ccc(Cl)c([N+](=O)[O-])c1)C(Sc1ccccc1)c1ccccc1 (stereo not given)	WT yeast gro inh 79.9
CCOc1ccc(C2C=C(c3ccc(C)cc3)Nc3ncnn32)cc1 (stereo not given)	Arbovirus anti 32.3
CC(C)c1ccc(-c2cc(C(=O)N3N=C(C(F)F)CC3(O)C(F)F)c3ccccc3n2)cc1 (stereo not given)	WT yeast gro inh 87
CCOC(=O)Cc1nnc(NC(=O)CSc2nnc3c4ccccc4n(C)c3n2)s1	none
COc1cc(/C=C2\SC(c3ccccc3)=NC2=O)cc(Cl)c1O	TNAP inh noacc 52
FC(F)(F)c1nc(N2CCCC2)ncc1-c1nnnn1-c1ccccc1	WT yeast gro inh 60
Cc1cc(C(=O)Nc2sc3c(c2C#N)CCC3)no1	none
CCNC(=O)CC(=O)Nc1ccccc1C(=O)O	none
CCN(CC)P(=O)(Nc1ccc(C)cc1Br)c1ccc(N(C)C)cc1NC(=O)c1ccco1 (stereo not given)	WT yeast gro inh 60
CCn1c(SCC(=O)Nc2sc3c(c2C#N)CCCC3)nnc1-c1ccncc1	TNAP inh noacc 58.0, TNAP inh hi DEA 77.1
Cc1cc(C)cc(-n2cccc2/C=C2/C(=N)N3C(=NC2=O)SN=C3S(C)(=O)=O)c1	none
O=C(COc1ccccc1)c1cn(CC(=O)N2CCCC2)c2ccccc12	none
CCCCCn1c(N2CCN(c3cccc(Cl)c3)CC2)nc2c1c(=O)[nH]c(=O)n2C	none
COc1ccccc1OCC#CCNC1CCCCC1C (stereo not given)	none
Cc1cccc2cc3c(N)c(C(=O)N4CCc5ccccc54)sc3nc12	none
N=C1/C(=C\c2ccc(-c3cc(Cl)cc(Cl)c3)o2)C(=O)N=C2SC=C(c3ccccc3)N12	none

From PubChem BioAssay
